According to ChEMBL document CHEMBL3351317 (J Med Chem, 2014):

Key:
[1] = Distribution coefficient, log D between 1-octonol and aqueous phosphate buffer at pH 7.4; format: physicochemical; conditions: 1-octanol/aqueous phosphate buffer
In short: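 logD measured as distribution between 1-octanol and aqueous phosphate buffer, pH 7.4.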

Mus musculus = organism: Mus musculus; assay: fCmax in mouse during 12 days study; format: ADME, organism-based; conditions: in vivo, 288 h
[2] = Permeability from apical to basolateral side in human Caco2 cells at 10 uM; format: ADME, cell-based; conditions: Caco-2
In short: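 In vitro Caco-2 monolayer, compound at 10 µM. Apparent permeability (Papp) measured apical to basolateral; efflux ratio also determined.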

[3] = Stability in pH 1 to 8 buffer; format: physicochemical
[4] = Stability in pH 10 buffer assessed as loss of trifluoro-oxadiazole group; format: physicochemical
[5] = Degradation half life in pH 10 buffer assessed as loss of trifluoro-oxadiazole group by measuring piperazine level at 25 degC; format: physicochemical
[6] = Plasma clearance in C57BL6 mouse at 3 mg/kg, iv or 5 mg/kg, po; format: ADME, organism-based
In short: (§1)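 Male C57BL6 mice. IV dose 3 mg/kg as a solution in 5% DMSO:95% hydroxypropyl β-cyclodextrin. Oral dose 5 mg/kg as a 0.1% HMPC/tween suspension. Plasma sampled for pharmacokinetic parameters.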

[7] = Volume of distribution at steady state in C57BL6 mouse at 3 mg/kg, iv or 5 mg/kg, po; format: ADME, organism-based; conditions: in vivo, read-out: Vdss; in short: as §1
[8] = Half life in C57BL6 mouse at 5 mg/kg, po; format: ADME, organism-based; parameters: dose 5 mg/kg, route oral; conditions: in vivo
[9] = Half life in C57BL6 mouse at 3 mg/kg, iv; format: ADME, organism-based; parameters: dose 3 mg/kg, route intravenous; conditions: in vivo
In short: (§2)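 Male C57BL6 mice given 3 mg/kg, male Han Wistar rats 2 mg/kg, beagle dogs (male and female) 2 mg/kg, IV as solution in 5% DMSO:95% hydroxypropyl β-cyclodextrin; plasma PK parameters determined.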

[10] = Oral bioavailability in C57BL6 mouse at 5 mg/kg; format: ADME, organism-based; conditions: in vivo; in short: as §1
[11] = Plasma clearance in Han Wistar rat at 2 mg/kg, iv or 5 mg/kg, po; format: ADME, organism-based
In short: (§3)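 Male Han Wistar rats. IV dose 2 mg/kg in 5% DMSO:95% hydroxypropyl β-cyclodextrin. Oral dose 5 mg/kg as a 0.1% HMPC/tween suspension. Plasma pharmacokinetic parameters derived.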

[12] = Volume of distribution at steady state in Han Wistar rat at 2 mg/kg, iv or 5 mg/kg, po; format: ADME, organism-based; conditions: in vivo, read-out: Vdss; in short: as §3
[13] = Half life in Han Wistar rat at 5 mg/kg, po; format: ADME, organism-based; parameters: dose 5 mg/kg, route oral; conditions: in vivo
[14] = Half life in Han Wistar rat at 2 mg/kg, iv; format: ADME, organism-based; parameters: dose 2 mg/kg, route intravenous; conditions: in vivo; in short: as §2
[15] = Oral bioavailability in Han Wistar rat at 5 mg/kg; format: ADME, organism-based; conditions: in vivo; in short: as §3
[16] = Plasma clearance in beagle dog at 2 mg/kg, iv or 3.4 mg/kg, po; format: ADME, organism-based, Canis lupus familiaris
In short: (§4)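 Beagle dogs, male and female. IV dose 2 mg/kg in 5% DMSO:95% hydroxypropyl β-cyclodextrin. Oral dose 3.4 mg/kg as a 0.1% Pluronic F127 suspension. Plasma pharmacokinetic parameters derived.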

[17] = Volume of distribution at steady state in beagle dog at 2 mg/kg, iv or 3.4 mg/kg, po; format: ADME, organism-based, Canis lupus familiaris; conditions: in vivo, read-out: Vdss; in short: as §4
[18] = Half life in beagle dog at 3.4 mg/kg, po; format: ADME, organism-based, Canis lupus familiaris; parameters: dose 3.4 mg/kg, route oral; conditions: in vivo
[19] = Half life in beagle dog at 2 mg/kg, iv; format: ADME, organism-based, Canis lupus familiaris; parameters: dose 2 mg/kg, route intravenous; conditions: in vivo; in short: as §2
[20] = Oral bioavailability in beagle dog at 3.4 mg/kg; format: ADME, organism-based, Canis lupus familiaris; conditions: in vivo; in short: as §4
[21] = Intrinsic clearance in mouse hepatocytes assessed per million cells; format: ADME, cell-based, Hepatocyte; conditions: read-out: CLH
[22] = Intrinsic clearance in dog hepatocytes assessed per million cells; format: ADME, cell-based, Canis lupus familiaris, Hepatocyte; conditions: read-out: CLH
[23] = Intrinsic clearance in human hepatocytes assessed per million cells; format: ADME, cell-based, Hepatocyte; conditions: read-out: CLH
[24] = Cmax in Han Wistar rat at 4.5 mg/kg, po; format: ADME, organism-based; parameters: dose 4.5 mg/kg, route oral; conditions: in vivo
[25] = Cmax in Han Wistar rat at […], po; format: ADME, organism-based; parameters: dose 7.1 mg/kg, route oral; conditions: in vivo
[26] = Cmax in Han Wistar rat at 12 mg/kg, po; format: ADME, organism-based; parameters: dose 12 mg/kg, route oral; conditions: in vivo
[27] = Cmax in Han Wistar rat at 19 mg/kg, po; format: ADME, organism-based; parameters: dose 19 mg/kg, route oral; conditions: in vivo
[28] = Cmax in Han Wistar rat at 100 mg/kg, po; format: ADME, organism-based; parameters: dose 100 mg/kg, route oral; conditions: in vivo
[29] = Cmax in Han Wistar rat at 154 mg/kg, po; format: ADME, organism-based; parameters: dose 154 mg/kg, route oral; conditions: in vivo
[30] = AUC (0 to 24 hrs) in Han Wistar rat at 4.5 mg/kg, po; format: ADME, organism-based; parameters: time < 24 hr, dose 4.5 mg/kg, route oral; conditions: plasma
In short: (§5)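 Male Han Wistar rats, fed, single oral dose of suspension in 0.1% Pluronic F127; plasma AUC0-24hr in μM.h; mean of two animals.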

[31] = AUC (0 to 24 hrs) in Han Wistar rat at […], po; format: ADME, organism-based; parameters: time < 24 hr, dose 7.1 mg/kg, route oral; conditions: plasma
[32] = AUC (0 to 24 hrs) in Han Wistar rat at 12 mg/kg, po; format: ADME, organism-based; parameters: time < 24 hr, dose 12 mg/kg, route oral; conditions: plasma; in short: as §5
[33] = AUC (0 to 24 hrs) in Han Wistar rat at 19 mg/kg, po; format: ADME, organism-based; parameters: time < 24 hr, dose 19 mg/kg, route oral; conditions: plasma; in short: as §5
[34] = AUC (0 to 24 hrs) in Han Wistar rat at 100 mg/kg, po; format: ADME, organism-based; parameters: time < 24 hr, dose 100 mg/kg, route oral; conditions: plasma; in short: as §5
[35] = AUC (0 to 24 hrs) in Han Wistar rat at 154 mg/kg, po; format: ADME, organism-based; parameters: time < 24 hr, dose 154 mg/kg, route oral; conditions: plasma; in short: as §5
[36] = Cmax in beagle dog at 5 mg/kg, po; format: ADME, organism-based, Canis lupus familiaris; parameters: dose 5 mg/kg, route oral; conditions: in vivo
[37] = Cmax in beagle dog at 50 mg/kg, po; format: ADME, organism-based, Canis lupus familiaris; parameters: dose 50 mg/kg, route oral; conditions: in vivo
[38] = Cmax in beagle dog at 98 mg/kg, po; format: ADME, organism-based, Canis lupus familiaris; parameters: dose 98 mg/kg, route oral; conditions: in vivo
[39] = AUC (0 to 24 hrs) in beagle dog at 5 mg/kg, po; format: ADME, organism-based, Canis lupus familiaris; parameters: time < 24 hr, dose 5 mg/kg, route oral; conditions: plasma
In short: (§6)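 Beagle dogs (one male, one female), fed, single oral dose of suspension in 0.1% Pluronic F127; plasma AUC0-24hr in μM.h; mean of the two animals.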

[40] = AUC (0 to 24 hrs) in beagle dog at 50 mg/kg, po; format: ADME, organism-based, Canis lupus familiaris; parameters: time < 24 hr, dose 50 mg/kg, route oral; conditions: plasma; in short: as §6
[41] = AUC (0 to 24 hrs) in beagle dog at 98 mg/kg, po; format: ADME, organism-based, Canis lupus familiaris; parameters: time < 24 hr, dose 98 mg/kg, route oral; conditions: plasma; in short: as §6
[42] = Cmax in C57BL6 mouse at […], po; format: ADME, organism-based; parameters: dose 5.7 mg/kg, route oral; conditions: in vivo
[43] = Cmax in C57BL6 mouse at 11 mg/kg, po; format: ADME, organism-based; parameters: dose 11 mg/kg, route oral; conditions: in vivo
[44] = Cmax in C57BL6 mouse at 31 mg/kg, po; format: ADME, organism-based; parameters: dose 31 mg/kg, route oral; conditions: in vivo
[45] = Cmax in C57BL6 mouse at 57 mg/kg, po; format: ADME, organism-based; parameters: dose 57 mg/kg, route oral; conditions: in vivo
[46] = AUC (0 to 24 hrs) in C57BL6 mouse at […], po; format: ADME, organism-based; parameters: time < 24 hr, dose 5.7 mg/kg, route oral; conditions: plasma
[47] = AUC (0 to 24 hrs) in C57BL6 mouse at 11 mg/kg, po; format: ADME, organism-based; parameters: time < 24 hr, dose 11 mg/kg, route oral; conditions: plasma
In short: (§7)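 Male C57BL6 mice, fed, single oral dose of suspension in 0.1% Pluronic F127; plasma sampled, AUC0-24hr in μM.h; mean of two animals.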

[48] = AUC (0 to 24 hrs) in C57BL6 mouse at 31 mg/kg, po; format: ADME, organism-based; parameters: time < 24 hr, dose 31 mg/kg, route oral; conditions: plasma; in short: as §7
[49] = AUC (0 to 24 hrs) in C57BL6 mouse at 57 mg/kg, po; format: ADME, organism-based; parameters: time < 24 hr, dose 57 mg/kg, route oral; conditions: plasma; in short: as §7

C[C@@H]1CN(c2nnc(C(F)(F)F)o2)CCN1c1ncc(OCc2ccc(CS(C)(=N)=O)cc2F)cn1 (stereo not given in full)
logD [1]: 2.1

C[C@@H]1CN(c2nc(C(F)(F)F)no2)CCN1c1ncc(OCc2ccc(S(C)(=O)=O)cc2F)cn1
logD [1]: 3.7

C[C@@H]1CN(c2nc(C(F)(F)F)no2)CCN1c1ncc(OCc2ccc(CS(C)(=O)=O)cc2F)cn1
logD [1]: 3.6
fCmax (Mus musculus): 0.7 µM
Papp A→B at 10 µM [2]: 10 ×10⁻⁶ cm/s
Stability [3]: Stable
Stability [4]: Unstable
t1/2 [5]: 60 h
clearance [6]: 9.8 mL/min/kg
Vd [7]: 5.1 L/kg
half-life [8]: 6.9 h
half-life [9]: 6.3 h
bioavailability [10]: 76%
clearance [11]: 11 mL/min/kg
Vd [12]: 5.2 L/kg
half-life [13]: 6.7 h
half-life [14]: 6.1 h
bioavailability [15]: 85%
clearance [16]: 1.6 mL/min/kg
Vd [17]: 3.3 L/kg
half-life [18]: 30 h
half-life [19]: 26 h
bioavailability [20]: 98%
hepatocyte CLint [21]: 7 µL/min/1e6 cells
hepatocyte CLint [22]: < 2 µL/min/1e6 cells
hepatocyte CLint [23]: < 2 µL/min/1e6 cells
Cmax [24]: 0.8 µM
Cmax [25]: 1.1 µM
Cmax [26]: 3.4 µM
Cmax [27]: 7.5 µM
Cmax [28]: 8 µM
Cmax [29]: 13.7 µM
AUC(0-t) at 24 h [30]: 10 µM·h
AUC(0-t) at 24 h [31]: 11 µM·h
AUC(0-t) at 24 h [32]: 33 µM·h
AUC(0-t) at 24 h [33]: 106 µM·h
AUC(0-t) at 24 h [34]: 123 µM·h
AUC(0-t) at 24 h [35]: 247 µM·h
Cmax [36]: 1.5 µM
Cmax [37]: 3.2 µM
Cmax [38]: 5.3 µM
AUC(0-t) at 24 h [39]: 20 µM·h
AUC(0-t) at 24 h [40]: 42 µM·h
AUC(0-t) at 24 h [41]: 78 µM·h
Cmax [42]: 2.5 µM
Cmax [43]: 3.3 µM
Cmax [44]: 11.8 µM
Cmax [45]: 29 µM
AUC(0-t) at 24 h [46]: 26 µM·h
AUC(0-t) at 24 h [47]: 35 µM·h
AUC(0-t) at 24 h [48]: 151 µM·h
AUC(0-t) at 24 h [49]: 456 µM·h

C[C@@H]1CN(c2nc(C(F)(F)F)no2)CCN1c1ncc(OCc2ccc(C[S+](C)[O-])cc2F)cn1 (stereo not given in full)
logD [1]: 3.4

C[C@@H]1CN(c2nc(C(F)(F)F)no2)CCN1c1ncc(OCc2ccc(CS(C)(=N)=O)cc2F)cn1 (stereo not given in full)
logD [1]: 2.8

C[C@@H]1CN(c2nc(C(F)(F)F)no2)CCN1c1ncc(OCc2ccc(N=S(C)(C)=O)cc2F)cn1
logD [1]: 3.4

C[C@@H]1CN(C(=O)OC2(C(F)(F)F)COC2)CCN1c1ncc(OCc2ccc(CS(C)(=O)=O)cc2F)cn1
logD [1]: 2.9

C[C@@H]1CN(C(=O)OC2(C(F)(F)F)COC2)CCN1c1ncc(OCc2ccc(OS(C)(=O)=O)cc2F)cn1
logD [1]: 3.7

C[C@@H]1CN(C(=O)OC2(C(F)(F)F)COC2)CCN1c1ncc(OCc2ccc(S(C)(=O)=O)cc2F)cn1
logD [1]: 3

CC(C)c1noc(N2CCN(c3ncc(OCc4ccc(CS(C)(=O)=O)cc4F)cn3)[C@H](C)C2)n1
logD [1]: 3.1

CC(C)c1noc(N2CCN(c3ncc(OCc4ccc(S(C)(=O)=O)cc4F)cn3)[C@H](C)C2)n1
logD [1]: 3.4
